The source of these data is ChEMBL document CHEMBL1811774, “Chromone, a privileged scaffold for the development of monoamine oxidase inhibitors” (J Med Chem, 2011).

Series [1] deals with T1, Amine oxidase [flavin-containing] B (Homo sapiens, UniProt P27338).
T1 sequence (P27338 whole entry): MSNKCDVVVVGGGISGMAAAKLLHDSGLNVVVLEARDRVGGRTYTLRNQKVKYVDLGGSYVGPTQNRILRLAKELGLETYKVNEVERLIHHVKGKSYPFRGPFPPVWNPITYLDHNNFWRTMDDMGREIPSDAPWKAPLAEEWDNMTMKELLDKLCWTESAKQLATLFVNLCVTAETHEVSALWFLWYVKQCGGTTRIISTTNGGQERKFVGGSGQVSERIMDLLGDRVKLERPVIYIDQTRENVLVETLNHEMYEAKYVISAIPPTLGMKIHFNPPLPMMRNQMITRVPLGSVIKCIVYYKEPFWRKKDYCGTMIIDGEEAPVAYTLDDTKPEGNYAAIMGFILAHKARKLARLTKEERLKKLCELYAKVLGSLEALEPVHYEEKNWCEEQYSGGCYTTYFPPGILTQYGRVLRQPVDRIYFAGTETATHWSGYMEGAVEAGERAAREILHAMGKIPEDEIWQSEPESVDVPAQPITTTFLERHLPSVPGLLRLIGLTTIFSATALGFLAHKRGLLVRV
As to the kind of experiment: Inhibition of human MAO-B assessed as inhibition of p-tyramine oxidation to p-hydroxyphenyl-acetaldehyde at 100 uM after 15 mins by fluorimetric method. The conditions noted are these: 0.25 h. Put shortly:
(§1)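 Microsomal recombinant hMAO-A or hMAO-B from baculovirus-infected BTI-TN5B1-4 insect cells. Enzyme was set to oxidize 165 pmol p-tyramine/min (MAO-A 1.1 μg, MAO-B 7.5 μg protein). It was preincubated with compound 15 min at 37 C in 0.05 M sodium phosphate, pH 7.4. Reaction started with final 200 μM Amplex Red, 1 U/mL HRP and 1 mM p-tyramine. H2O2-derived resorufin fluorescence (ex 545/em 590) read over 15 min at 37 C, background-subtracted, against vehicle controls. Highest concentration 100 μM or 1 mM; mean ± SEM, n = 5.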

The target in series [2] is T2, Amine oxidase [flavin-containing] A (Homo sapiens, UniProt P21397).
T2 sequence (P21397 whole entry): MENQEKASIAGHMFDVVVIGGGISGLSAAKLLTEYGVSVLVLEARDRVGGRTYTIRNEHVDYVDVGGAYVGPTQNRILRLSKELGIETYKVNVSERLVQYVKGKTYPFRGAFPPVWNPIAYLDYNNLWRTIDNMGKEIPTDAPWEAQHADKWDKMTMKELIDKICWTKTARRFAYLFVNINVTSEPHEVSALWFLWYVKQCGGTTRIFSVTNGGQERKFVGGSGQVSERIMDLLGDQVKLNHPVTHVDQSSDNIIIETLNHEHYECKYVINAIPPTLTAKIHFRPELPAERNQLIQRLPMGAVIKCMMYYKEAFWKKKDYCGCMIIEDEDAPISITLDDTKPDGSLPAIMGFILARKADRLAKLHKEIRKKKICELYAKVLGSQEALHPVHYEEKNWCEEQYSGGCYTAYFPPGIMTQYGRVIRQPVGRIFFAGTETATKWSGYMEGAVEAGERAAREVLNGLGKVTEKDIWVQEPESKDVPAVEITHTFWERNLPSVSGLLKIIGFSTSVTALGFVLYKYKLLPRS
Briefly: Inhibition of human MAO-A assessed as inhibition of p-tyramine oxidation to p-hydroxyphenyl-acetaldehyde at 100 uM after 15 mins by fluorimetric method. The settings on record: 0.25 h.

Series [3] has as its target T1, Amine oxidase [flavin-containing] B. As to the kind of experiment: Inhibition of human MAO-B assessed as inhibition of p-tyramine oxidation to p-hydroxyphenyl-acetaldehyde after 15 mins by fluorimetric method.
For series [4], the species on record is Homo sapiens. As to the kind of experiment: Selectivity index, ratio of IC50 for human MAO-A to IC50 for human MAO-B.
The target in series [5] is T2, Amine oxidase [flavin-containing] A. As to the kind of experiment: Inhibition of human MAO-A assessed as inhibition of p-tyramine oxidation to p-hydroxyphenyl-acetaldehyde after 15 mins by fluorimetric method. The essentials:
as §1

For series [6], the target named is T1, Amine oxidase [flavin-containing] B. Briefly: Inhibition of human MAO-B assessed as inhibition of p-tyramine oxidation to p-hydroxyphenyl-acetaldehyde at 1 mM after 15 mins by fluorimetric method. The conditions noted are these: 0.25 h, 1000 µM. The essentials:
as §1

The target is the same in series [7]. Briefly: Irreversible inhibition of human MAOB expressed assessed as inhibition of p-tyramine oxidation to p-hydroxyphenyl-acetaldehyde at 100 uM measured after repeated washing by centrifugation-ultrafiltration method. The essentials:
(§2)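 Recombinant hMAO-B preincubated with a single compound concentration for 15 min at 37 C in 0.05 M sodium phosphate, pH 7.4. One aliquot kept at 4 C, unwashed. The rest was ultrafiltered through a 30 kDa membrane (9000g, 20 min, 4 C), resuspended and spun twice more.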

Series [8] has the same target. Briefly: Reversible inhibition of human MAOB expressed assessed as inhibition of p-tyramine oxidation to p-hydroxyphenyl-acetaldehyde at 100 uM measured before repeated washing by centrifugation-ultrafiltration method. Put shortly:
as §2

Take `O=C(Nc1ccccc1)c1cc(=O)c2ccccc2o1`: the “inhibition (INH)” value in series [1] and in series [2] was “Not Active” each time.

In the case of `O=C(Nc1ccc(O)c(O)c1)c1cc(=O)c2ccccc2o1`, the results for the IC50 in series [3] and in series [5] were 2660 nM and 190 nM, respectively. Also, the Ratio IC50 in series [4] is 0.071.

In the case of `O=C(NC1CCCCC1)c1cc(=O)c2ccccc2o1`, the “inhibition (INH)” value in series [6] and in series [2] was “Not Active” throughout.

On to `COc1ccc(NC(=O)c2coc3ccccc3c2=O)cc1O`, for which the IC50 in series [3] was determined as 76 nM; in series [5], 8340 nM. Moreover, the Ratio IC50 in series [4] worked out at 110.

As to `O=C(Nc1ccc(Cl)cc1)c1cc(=O)c2ccccc2o1`, the “inhibition (INH)” value in series [1] and in series [2] was “Not Active” in each case.

With `O=C(Nc1ccc(O)cc1)c1coc2ccccc2c1=O`, the IC50 is 64 nM in series [3] and 4760 nM in series [5]. In addition, in series [4], the Ratio IC50 turned out to be 74. For the same compound, the values for the inhibition at 100 µM in series [7] and in series [8] were 23.5% and 60.3%, respectively.

As for `O=C(Nc1ccc(O)c(O)c1)c1coc2ccccc2c1=O`, the IC50 was 160 nM in series [3] and 430 nM in series [5]. Moreover, the Ratio IC50 in series [4] is 2.7.

In the case of `O=C(Nc1ccc([N+](=O)[O-])cc1)c1coc2ccccc2c1=O`, the IC50 in series [3] worked out at 11800 nM; in series [5], 11100 nM. The Ratio IC50 in series [4] worked out at 0.94.

`O=C(Nc1ccc(C(F)(F)F)cc1)c1coc2ccccc2c1=O`: the IC50 in series [3] came out at 110 nM. For the same compound, in series [4], the Ratio IC50 is above 909. Besides, the “inhibition (INH)” value in series [2] is reported as “Not Active”.

On to `O=C(Nc1ccc(OC(F)(F)F)cc1)c1coc2ccccc2c1=O`, for which the IC50 in series [3] came to 1080 nM. In addition, in series [4], the Ratio IC50 is above 93. The “inhibition (INH)” value in series [2] is listed as “Not Active”.

For `COc1ccc(NC(=O)c2coc3ccccc3c2=O)cc1OC`, the IC50 in series [3] was found to be 2330 nM. Also, the Ratio IC50 in series [4] is above 43. In series [2], the “inhibition (INH)” value was “Not Active”.

Turning to `COc1ccc(NC(=O)c2cc(=O)c3ccccc3o2)cc1OC`, the “inhibition (INH)” value in series [1] and in series [2] was “Not Active” in each case.

Consider `O=C(Nc1ccc([N+](=O)[O-])cc1)c1cc(=O)c2ccccc2o1`, for which the “inhibition (INH)” value in series [1] and in series [2] was “Not Active” in each case.

For the compound `O=C(Nc1ccc(O)cc1)c1cc(=O)c2ccccc2o1`, the IC50 in series [3] came to 41900 nM; in series [5] it was 65200 nM. For the same compound, the Ratio IC50 in series [4] was 1.6.

Consider `O=C(Nc1ccc(C(F)(F)F)cc1)c1cc(=O)c2ccccc2o1`, for which the “inhibition (INH)” value in series [1] and in series [2] was “Not Active” each time.

With `O=C(NC1CCCCC1)c1coc2ccccc2c1=O`, the IC50 in series [3] was determined as 930 nM. The Ratio IC50 in series [4] is above 107. Further, in series [2], the “inhibition (INH)” value is “Not Active”.

`CCCNC(=O)c1coc2ccccc2c1=O`: in series [3], the IC50 came to 37700 nM. Further, the Ratio IC50 in series [4] was above 2.7. Also, the “inhibition (INH)” value in series [2] is reported as “Not Active”.

For `COc1ccc(NC(=O)c2cc(=O)c3ccccc3o2)cc1O`, the “inhibition (INH)” value in series [1] and in series [2] was “Not Active” throughout.

Consider `CCCNC(=O)c1cc(=O)c2ccccc2o1`, for which the “inhibition (INH)” value in series [6] and in series [2] was “Not Active” each time.

`O=C(Nc1ccc(OC(F)(F)F)cc1)c1cc(=O)c2ccccc2o1`: the “inhibition (INH)” value in series [1] and in series [2] was “Not Active” each time.

Broadly, the IC50 is the point on the concentration scale where inhibition reaches its midpoint. What is called inhibition is the share of the control response that was lost under treatment.
